For assay [1], the system named is Bacillus thuringiensis. Kind of assay: Antibacterial activity against Bacillus thuringiensis SCSIO BT01 after 18 hrs by broth microdilution method. Format: functional. Conditions: SCSIO BT01, 18 h. In a few lines: (§1)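 Broth microdilution. Pre-cultures were grown 16 h on a rotary shaker: the bacteria at 37 °C and C. albicans at 28 °C. Each was adjusted with sterile medium to OD600 0.04–0.06, diluted a further 10-fold, and dispensed to plates. Compounds were serially diluted from 64 to 0.125 μg/mL in duplicate. OD600 was read after 18 h. MIC was the lowest concentration completely inhibiting visible growth, taken from two independent experiments.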
(In general: In broth dilution the organism is exposed to a series of concentrations in liquid medium.)

The test system of assay [2] is Candida albicans. The experiment in a line: Antifungal activity against Candida albicans ATCC 10231 after 18 hrs by broth microdilution method. Format: functional. Conditions: ATCC 10231, 18 h. In a few lines:
as §1

Assay [3] concerns MCF7. Kind of assay: Cytotoxicity against human MCF7 cells by SRB assay. Format: functional, cell-based. In short, it runs like this:
(§2)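 Sulforhodamine B assay following a previously described protocol, run on three human tumour lines: MCF-7 (breast adenocarcinoma), NCI-H460 (non-small-cell lung cancer) and SF-268 (glioma). Activity was reported as IC50.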
Background: Sulforhodamine B stains cellular protein and so reports cell mass.

The test system of assay [4] is NCI-H460. The experiment in a line: Cytotoxicity against human NCI-H460 cells by SRB assay. Format: functional, cell-based. In a few lines:
as §2

The test system of assay [5] is SF-268. Kind of assay: Cytotoxicity against human SF268 cells by SRB assay. Format: functional, cell-based. In a few lines:
as §2

For assay [6], the system named is Bacillus subtilis. The experiment in a line: Antibacterial activity against Bacillus subtilis SCSIO BS01 after 18 hrs by broth microdilution method. Format: functional. Conditions: SCSIO BS01, 18 h. In a few lines: as §1
Assay [7] deals with Escherichia coli. Kind of assay: Antibacterial activity against Escherichia coli ATCC 25922 after 18 hrs by broth microdilution method. Format: functional. Conditions: ATCC 25922, 18 h. In short, it runs like this:
as §1

Assay [8] has as its system Staphylococcus aureus. Kind of assay: Antibacterial activity against Staphylococcus aureus ATCC 29213 after 18 hrs by broth microdilution method. Format: functional. The note with it: ATCC 29213, 18 h. In a few lines: as §1

Converted amounts (≈) assume the structure as drawn.

Usually MIC stands for the smallest concentration in the dilution series that meets the test's criterion for growth inhibition. Read a high MIC as a less susceptible organism. The term IC50 denotes the point on the concentration scale where inhibition reaches its midpoint. A lower IC50 goes with higher potency.

Take `CC(C)C(=O)O[C@@H]1c2c(cc(O)c3c2C(=O)c2cccc(O)c2-3)C(=O)[C@@]2(C)O[C@@H]12` [FLUOSTATIN D]: the MIC in assay [1], in assay [2], in assay [6], in assay [7] and in assay [8] was over 64 µg/mL throughout. The IC50 in assay [3], in assay [4] and in assay [5] was over 100 µM throughout.
Take `C[C@]1(Cl)C(=O)c2cc(O)c3c(c2[C@@H](O)[C@@H]1O)C(=O)c1cccc(O)c1-3` [FLUOSTATIN E]: the MIC in assay [1], in assay [2], in assay [6], in assay [7] and in assay [8] was over 64 µg/mL in each case. Moreover, the IC50 in assay [3], in assay [4] and in assay [5] was over 100 µM each time.
As to `CO[C@@H]1c2c(cc(O)c3c2C(=O)c2cccc(O)c2-3)C(=O)[C@@]2(C)O[C@@H]12` [FLUOSTATIN F], the MIC is over 64 µg/mL in assay [1]; over 64 µg/mL in assay [2]; over 64 µg/mL in assay [6]; over 64 µg/mL in assay [7]; 32 µg/mL (≈ 94.6 µM) in assay [8]. Further, the IC50 in assay [3], in assay [4] and in assay [5] was over 100 µM throughout.
On to `CC(C)C(=O)O[C@@H]1c2c(cc(O)c3c2C(=O)c2cccc(O)c2-3)C(=O)[C@H](C)[C@H]1O` [FLUOSTATIN I], for which the MIC in assay [1], in assay [2], in assay [6], in assay [7] and in assay [8] was over 64 µg/mL each time. Besides, the IC50 in assay [3], in assay [4] and in assay [5] was over 100 µM in each case.
As for `CCC(C)C(=O)O[C@@H]1c2c(cc(O)c3c2C(=O)c2cccc(O)c2-3)C(=O)[C@@]2(C)O[C@@H]12` (some centres not stated) [FLUOSTATIN J], the MIC in assay [1], in assay [2], in assay [6], in assay [7] and in assay [8] was over 64 µg/mL each time. Moreover, the IC50 in assay [3], in assay [4] and in assay [5] was over 100 µM in each case.
On to `C[C@]1(O)C=Cc2c(cc(O)c3c2C(=O)c2cccc(O)c2-3)C1=O` [FLUOSTATIN K], for which the MIC in assay [1], in assay [2], in assay [6], in assay [7] and in assay [8] was over 64 µg/mL in each case. Further, the IC50 in assay [3], in assay [4] and in assay [5] was over 100 µM in each case.
For the molecule `C[C@]12O[C@H]1[C@H](O)c1c(cc(O)c3c1C(=O)c1cccc(O)c1-3)C2=O` [FLUOSTATINS C], the MIC is over 64 µg/mL in assay [1]; over 64 µg/mL in assay [2]; over 64 µg/mL in assay [6]; over 64 µg/mL in assay [7]; 16 µg/mL (≈ 49.3 µM) in assay [8]. Further, the IC50 in assay [3], in assay [4] and in assay [5] was over 100 µM throughout.
Take `Cc1cc(O)c2c3c(ncc2c1)C(=O)c1c(O)cccc1C3=O` [PHENANTHROVIRIDONE]: the MIC in assay [1] was 4 µg/mL (≈ 13.1 µM); in assay [2], over 64 µg/mL; in assay [6], 64 µg/mL (≈ 210 µM); in assay [7] it was 32 µg/mL (≈ 105 µM); in assay [8], 0.25 µg/mL (≈ 0.819 µM). Moreover, the values for the IC50 in assay [3], in assay [4] and in assay [5] were 0.17 µM, 2.18 µM and 0.09 µM, respectively.
For `C[C@]1(O)CC(=O)c2c(cc(O)c3c2C(=O)c2cccc(O)c2C3=O)C1` [RABELOMYCIN], the MIC in assay [1] was 8 µg/mL (≈ 23.6 µM); in assay [2], over 64 µg/mL; in assay [6], 16 µg/mL (≈ 47.3 µM); in assay [7], 16 µg/mL (≈ 47.3 µM); in assay [8] it was 1 µg/mL (≈ 2.96 µM). For the same molecule, the IC50 in assay [3] is 4.28 µM; in assay [4], 9.91 µM; in assay [5], 5.54 µM.

(Values after ChEMBL document CHEMBL2163340, “Fluostatins I-K from the South China Sea-derived micromonospora rosaria SCSIO N160” (J Nat Prod, 2012).)
